# Experiments:
# HL-60 [1] = assay: Cytotoxicity against human HL60 cells assessed as cell viability after 48 hrs by celltiter-blue assay; format: functional, cell-based; details: HL-60, 48 h
# Summary of the method: (§1)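 Tumour cell growth inhibition was measured in vitro, following the lab's established procedure. IC50 values are the mean of at least two independent experiments, each run in triplicate.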
# K562 [2] = assay: Cytotoxicity against human K562 cells assessed as cell viability after 48 hrs by celltiter-blue assay; format: functional, cell-based; details: K562, 48 h; summary of the method: as §1
# CCRF-CEM [3] = assay: Cytotoxicity against human CCRF-CEM cells assessed as cell viability after 48 hrs by celltiter-blue assay; format: functional, cell-based; summary of the method: as §1
# HL-60 [4] = assay: Ratio of IC50 for human HL60/MX2 cells to IC50 for human HL60 cells; format: functional
# Summary of the method: (§2)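 Each resistant subline and its matched parental line were tested in the same growth-inhibition assay, with IC50 taken as the mean of at least two independent experiments in triplicate. The MDR/parental IC50 ratio is reported as relative sensitivity: above 1 means resistance, below 1 means collateral sensitivity. Parental lines came from different sources for each resistant pair.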
# HL-60 [5] = assay: Ratio of IC50 for human HL60/ADR cells to IC50 for human HL60 cells; format: functional; summary of the method: as §2
# HL-60 [6] = assay: Ratio of IC50 for daunorubicin-resistant human HL60 cells to IC50 for human HL60 cells; format: functional; summary of the method: as §2
# HL-60 [7] = assay: Ratio of IC50 for doxorubicin-resistant human HL60 cells to IC50 for human HL60 cells; format: functional; summary of the method: as §2
# K562 [8] = assay: Ratio of IC50 for doxorubicin-resistant human K562 cells to IC50 for human K562 cells; format: functional; summary of the method: as §2
# K562 [9] = assay: Ratio of IC50 for human K562/HHT300 cells to IC50 for human K562 cells; format: functional; summary of the method: as §2
# CCRF-CEM [10] = assay: Ratio of IC50 for human CCRF-CEM/C2 cells IC50 for human CCRF-CEM cells; format: functional; summary of the method: as §2
# CCRF-CEM [11] = assay: Ratio of IC50 for human CCRF-CEM/VM-1-5 cells IC50 for human CCRF-CEM cells; format: functional; summary of the method: as §2
# CCRF-CEM [12] = assay: Ratio of IC50 for human CCRF-CEM/VLB100 cells IC50 for human CCRF-CEM cells; format: functional; summary of the method: as §2
smiles,measurement,setting,value
C#CCOC(=O)CC1C(C(=O)OCC#C)=C(N)Oc2ccc(-c3ccc(N(C)C)cc3)cc21 (racemic),IC50,HL-60 [1],2.56 µM
CCOC(=O)CC1C(C(=O)OCC)=C(N)Oc2ccc(-c3cccc(NC)c3)cc21 (racemic),IC50,HL-60 [1],7.45 µM
COc1cc(OC)cc(-c2ccc3c(c2)C(CC(=O)OCC2CO2)C(C(=O)OCC2CO2)=C(N)O3)c1 (racemic),IC50,HL-60 [1],> 80 µM
C#CCOC(=O)CC1C(C(=O)OCC#C)=C(N)Oc2ccc(-c3cccc(NC(=O)CCl)c3)cc21 (racemic),IC50,HL-60 [1],5.3 µM
C#CCOC(=O)CC1C(C(=O)OCC)=C(N)Oc2ccc(-c3cccc(NCC)c3)cc21 (racemic),IC50,HL-60 [1],17.2 µM
CCOC(=O)CC1C(C(=O)OCC)=C(N)Oc2ccc(-c3cccs3)cc21 (racemic),IC50,HL-60 [1],> 80 µM
COc1cccc2c1C(=O)c1c(O)c3c(c(O)c1C2=O)C[C@@](O)(C(=O)CO)C[C@@H]3O[C@H]1C[C@H](N)[C@H](O)[C@H](C)O1 [DOXORUBICIN],IC50,HL-60 [1],0.04 µM
same,IC50,K562 [2],0.44 µM
same,IC50,CCRF-CEM [3],0.11 µM
same,Ratio IC50,HL-60 [4],5.3
same,Ratio IC50,HL-60 [5],>15
same,Ratio IC50,HL-60 [6],>50
same,Ratio IC50,HL-60 [7],>100
same,Ratio IC50,K562 [8],>10
same,Ratio IC50,K562 [9],>20
same,Ratio IC50,CCRF-CEM [10],6.7
same,Ratio IC50,CCRF-CEM [11],>15
CCOC(=O)CC1C(C(=O)OCC)=C(N)Oc2ccc(-c3ccc(F)cc3F)cc21 (racemic),IC50,HL-60 [1],76.6 µM
CCOC(=O)CC1C(C(=O)OCC)=C(N)Oc2ccc(-c3ccnc(OC)c3)cc21 (racemic),IC50,HL-60 [1],10.2 µM
C#CCOC(=O)CC1C(C(=O)OCC#C)=C(N)Oc2ccc(-c3ccc(NCC)cc3)cc21 (racemic),IC50,HL-60 [1],7.27 µM
C#CCOC(=O)CC1C(C(=O)OCC)=C(N)Oc2ccc(-c3cccc(N)c3)cc21 (racemic),IC50,HL-60 [1],3.4 µM
C#CCOC(=O)CC1C(C(=O)OCC)=C(N)Oc2ccc(-c3cccc(NC)c3)cc21 (racemic),IC50,HL-60 [1],7.13 µM
C#CCOC(=O)CC1C(C(=O)OCC)=C(N)Oc2ccc(-c3ccc(N)cc3)cc21 (racemic),IC50,HL-60 [1],10.5 µM
CCOC(=O)CC1C(c2nc(-c3ccc(OC)cc3)no2)=C(N)Oc2ccc(-c3cc(OC)cc(OC)c3)cc21 (racemic),IC50,HL-60 [1],> 80 µM
O=C1c2c(O)ccc(O)c2C(=O)c2c(NCCNCCO)ccc(NCCNCCO)c21 [MITOXANTRONE],IC50,HL-60 [1],0.016 µM
same,IC50,K562 [2],0.51 µM
same,IC50,CCRF-CEM [3],0.036 µM
same,Ratio IC50,HL-60 [4],>20
same,Ratio IC50,HL-60 [5],2.4
same,Ratio IC50,HL-60 [6],>10
same,Ratio IC50,HL-60 [7],>20
same,Ratio IC50,K562 [8],5.1
same,Ratio IC50,K562 [9],>10
same,Ratio IC50,CCRF-CEM [10],3
same,Ratio IC50,CCRF-CEM [11],>30
same,Ratio IC50,CCRF-CEM [12],2.3
CCOC(=O)CC1C(C(=O)OCC)=C(N)Oc2ccc(-c3cncnc3)cc21 (racemic),IC50,HL-60 [1],37.9 µM
CN(C)CC[C@H](CSc1ccccc1)Nc1ccc(S(=O)(=O)NC(=O)c2ccc(N3CCN(Cc4ccccc4-c4ccc(Cl)cc4)CC3)cc2)cc1[N+](=O)[O-] [ABT 737],IC50,HL-60 [1],0.76 µM
same,IC50,K562 [2],34.7 µM
same,IC50,CCRF-CEM [3],0.74 µM
same,Ratio IC50,HL-60 [4],1.5
same,Ratio IC50,HL-60 [5],4.5
same,Ratio IC50,HL-60 [6],4.9
same,Ratio IC50,HL-60 [7],19.7
same,Ratio IC50,K562 [8],2.7
same,Ratio IC50,K562 [9],2.3
same,Ratio IC50,CCRF-CEM [10],0.2
same,Ratio IC50,CCRF-CEM [11],2.2
same,Ratio IC50,CCRF-CEM [12],0.3
CCOC(=O)CC1C(C(=O)OCC)=C(N)Oc2ccc(-c3ccccc3F)cc21 (racemic),IC50,HL-60 [1],73 µM
C#CCOC(=O)CC1C(C(=O)OCC#C)=C(N)Oc2ccc(-c3cccc(-n4cnnn4)c3)cc21 (racemic),IC50,HL-60 [1],1.62 µM
Nc1ccn([C@@H]2O[C@H](CO)[C@@H](O)[C@@H]2O)c(=O)n1 [CYTARABINE],IC50,HL-60 [1],0.049 µM
same,IC50,K562 [2],14 µM
same,IC50,CCRF-CEM [3],0.006 µM
same,Ratio IC50,HL-60 [4],0.4
same,Ratio IC50,HL-60 [5],0.1
same,Ratio IC50,HL-60 [7],7.5
same,Ratio IC50,K562 [8],1.5
same,Ratio IC50,K562 [9],7
same,Ratio IC50,CCRF-CEM [10],4.1
same,Ratio IC50,CCRF-CEM [11],6.5
same,Ratio IC50,CCRF-CEM [12],1
C#CCOC(=O)CC1C(C(=O)OCC#C)=C(N)Oc2ccc(-c3cccc(NC)c3)cc21 (racemic),IC50,HL-60 [1],0.88 µM
CCOC(=O)CC1C(C(=O)OCC)=C(N)Oc2ccc(-c3cccnc3)cc21 (racemic),IC50,HL-60 [1],21.5 µM
CCOC(=O)CC1C(C(=O)OCC)=C(N)Oc2ccc(-c3cccc(F)c3)cc21 (racemic),IC50,HL-60 [1],76.4 µM

# — ChEMBL document CHEMBL2146381, “Structure-activity relationship (SAR) study of ethyl 2-amino-6-(3,5-dimethoxyphenyl)-4-(2-ethoxy-2-oxoethyl)-4H-chromene-3-carboxylate (CXL017) and the potential of the lead against multidrug resistance in cancer treatment” (J Med Chem, 2012)
